This note sets out measurements from ChEMBL document CHEMBL2057186, “Application of the bicyclo[1.1.1]pentane motif as a nonclassical phenyl ring bioisostere in the design of a potent and orally active γ-secretase inhibitor” (J Med Chem, 2012).

≈ marks a conversion by molar mass, not a printed value.

Data set [1] is described as follows: Fraction unbound in 129/sve mouse plasma at 30 mg/kg, po administered as single dose. The format is ADME, organism-based. Further details: dose 30 mg/kg, route oral; call rule not given here.
The species named for data set [2] is Homo sapiens. The experiment in a line: Selectivity for human gamma-seretase over notch signalling protein.
For data set [3], the system named is P-gp. The experiment in a line: Efflux ratio of apparent permeability from basal to apical side to apical to basal side of MDCK cells expressing human P-gp. As to conditions: dog, MDCK-MDR1. The format is ADME, cell-based, Canis lupus familiaris. In a few lines: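 Monolayers were MDCK cells transfected with the human P-glycoprotein (MDR1) gene. Permeability was measured basolateral-to-apical and apical-to-basolateral, and the BA/AB ratio was reported.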

The nature of data set [4]: Volume of distribution at steady state in Sprague-Dawley rat at 1 mg/kg, iv. Format: ADME, organism-based. Further details: dose 1 mg/kg, route intravenous. As to conditions: in vivo, read-out: Vdss. In outline: (§1)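 Female rats were dosed once, 1 mg/kg iv (2 mL/kg, 0.5 mg/mL) or 5 mg/kg po (10 mL/kg, 0.5 mg/mL). Vehicle was 40% (w/v) hydroxypropyl-β-cyclodextrin. Plasma was sampled to 24 h. Values are means ± SEM (n = 3).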

The test system of data set [5] is Mus musculus. In words: Antialzheimer activity in 129/sve mouse assessed as reduction in amyloid beta40 level in CSF at 30 mg/kg, po administered as single dose measured at 1 hr by ELISA relative to vehicle treated control. Format: functional. Details: scale not given: the % may be the effect or the level left. In outline:
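Wild-type male 129/sve mice received a single oral dose in Phosal 50 PG/Tween 80 vehicle. Aβ40 was measured in brain, CSF and plasma and Aβ42 in brain over a time course. Levels are expressed as % of vehicle-treated animals. Values are mean ± SEM, n = 5 or 8 per time point.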
(ELISA stands for enzyme-linked immunosorbent assay.)

Data set [6] can be described thus: Cmax in 129/sve mouse plasma at 30 mg/kg, po administered as single dose by LC-MS/MS analysis. The format is ADME, organism-based. Further details: dose 30 mg/kg, route oral. In a few lines: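 Single-dose oral PK in wild-type male 129/sve mice. Formulation was 98% (v/v) Phosal 50 PG with 2% Tween 80. Compound was measured in plasma, brain and CSF. Values are means ± standard deviations (n = 4 or 5).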

In data set [7] the target is Cytochrome P450 2C19 (Homo sapiens, UniProt P33261). The experiment in a line: Inhibition of CYP2C19 in human liver microsomes using (S)-mephenytoin as substrate. The format is ADME, Microsome. For orientation: Liver microsomes are vesicles of endoplasmic reticulum, rich in cytochrome P450 enzymes.
Chain of Cytochrome P450 2C19 (P33261 whole entry): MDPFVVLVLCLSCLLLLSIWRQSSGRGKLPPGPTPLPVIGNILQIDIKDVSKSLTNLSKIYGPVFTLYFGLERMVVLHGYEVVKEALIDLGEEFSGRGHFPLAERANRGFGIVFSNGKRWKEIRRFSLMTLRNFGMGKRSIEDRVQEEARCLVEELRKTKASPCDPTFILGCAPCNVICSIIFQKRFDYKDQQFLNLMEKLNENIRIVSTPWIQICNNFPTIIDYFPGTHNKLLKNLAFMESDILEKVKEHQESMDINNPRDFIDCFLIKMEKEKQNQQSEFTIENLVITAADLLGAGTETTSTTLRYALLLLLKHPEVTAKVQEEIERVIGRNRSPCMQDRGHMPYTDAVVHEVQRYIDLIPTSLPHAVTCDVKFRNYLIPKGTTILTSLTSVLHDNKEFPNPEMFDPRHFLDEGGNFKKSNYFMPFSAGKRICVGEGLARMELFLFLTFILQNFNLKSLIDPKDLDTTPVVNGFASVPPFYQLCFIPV
A short description of data set [8]: AUC (last) in 129/sve mouse plasma at 30 mg/kg, po administered as single dose by LC-MS/MS analysis. The format is ADME, organism-based. Further details: dose 30 mg/kg, route oral, time 0 - last. In a few lines: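 Wild-type male 129/sve mice received a single oral dose in 98% (v/v) Phosal 50 PG / 2% Tween 80. Drug was measured in plasma, brain and CSF. Study was nonserial, so AUC came from mean matrix concentrations at each time point. Values are mean ± SD (n = 4 or 5).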

Data set [9] in a line: Cmax in Sprague-Dawley rat at 5 mg/kg, po. Format: ADME, organism-based. Further details: dose 5 mg/kg, route oral. The settings on record: in vivo. In a few lines: as §1
Data set [10] is described as follows: Oral bioavailability in Sprague-Dawley rat at 5 mg/kg. The settings on record: in vivo. The format is ADME, organism-based. In outline:
as §1

Data set [11] can be described thus: Ratio of fraction unbound in brain to fraction unbound in plasma in Sprague-Dawley rat. The format is ADME.
A short description of data set [12]: Thermodynamic solubility of the compound at pH 7.4. The settings on record: buffer, read-out: Therm_solubility. The format is physicochemical. In outline:
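Thermodynamic solubility was measured in aqueous buffer at pH 6.5 and at pH 7.4.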

Data set [13] is described as follows: Kinetic solubility of the solubility of the compound at pH 6.5. The format is physicochemical. The settings on record: buffer, read-out: Kinetic_solubility. In a few lines:
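Kinetic solubility was measured in aqueous buffer at pH 6.5.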

Data set [14] has as its system Liver microsomes. In words: Drug metabolism in human liver microsomes assessed as GSH/GSH-EE adduct formation after 60 mins by LC/MS/MS analysis. The format is ADME, Microsome. As to conditions: 1 h.
The nature of data set [15]: Ratio of drug level in brain to plasma in Sprague-Dawley rat. The settings on record: read-out: BPR. The format is ADME.
In data set [16] the test system is Hepatocyte. In words: Apparent total intrinsic clearance in human hepatocytes assessed per million cells. Format: ADME, cell-based.

Consider `NC(=O)[C@@H](CCC(F)(F)F)N(CC12CC(c3ncon3)(C1)C2)S(=O)(=O)c1ccc(Cl)cc1`, for which the fraction unbound – broadly, the share of the substance not bound to proteins or other matrix – in data set [1] is 0.0354. In data set [2], this compound showed a Selectivity Index of 178. Also, in data set [3], the efflux ratio – broadly, a quotient of directional permeabilities that is used to spot active efflux – was determined as 1.66. The Vd in data set [4] amounted to 2.12 L/kg. For the same compound, the Activity in data set [5] is reported as 64%. For the same compound, the figures for the Cmax in [6] and in data set [9] were 6.48 µM and 1.86 µM, respectively. Further, the “inhibition (INH)” value in [7] is listed as “Not Active”. The AUC(0-t) (in general, the area under the concentration-time curve up to a stated or last time point) in data set [8] turned out to be 14.3 µM·h. Further, the bioavailability (commonly dose-corrected exposure relative to a reference, in per cent) in data set [10] came to 100%. Moreover, the Ratio in data set [11] worked out at 0.34. The solubility thermodynamic in [12] is 29.4 µM (≈ 14.5 µg/mL). Further, the solubility kinetic in [13] was determined as 216 µM (≈ 106 µg/mL). In [14], the Drug metabolism entry is recorded as “Not Active”. Further, the Kp in data set [15] worked out at 0.61. Further, the CLt/F in data set [16] is less than 3.8 µL/min.
